Results collected from several papers.
pKi: −log10 of the molar value.
Chymotrypsinogen A: Chymotrypsinogen A (Bos taurus, UniProt P00766)
lecA: PA-I galactophilic lectin (lecA, Pseudomonas aeruginosa, UniProt Q05097)

`CCCC[C@H](NC(=O)[C@H](CCC(N)=O)NC(=O)[C@H](CO)NC(=O)[C@H](CO)NC(=O)CCCCCN)C(=O)N[C@@H](CC(C)C)B(O)O` gave a pKi of 6.86 (Chymotrypsinogen A; enzyme activity, inhibitor, fluorescence).
`[N-]=[N+]=NCC(=O)Nc1ccc(S[C@@H]2O[C@H](CO)[C@H](O)[C@H](O)[C@H]2O)cc1` gave a pKi of 5.38 (lecA; ligand displacement, FP).
For `OCC(F)(F)F`, the pKi was 3.01 (ADH1 (Saccharomyces cerevisiae, UniProt P00330, W83R); enzyme activity, inhibitor).
`[N-]=[N+]=NCCCCC(=O)Nc1ccc(S[C@@H]2O[C@H](CO)[C@H](O)[C@H](O)[C@H]2O)cc1` gave a pKi of 5.44 (lecA; ligand displacement, FP).
For `NC(=O)C1=CN([C@@H]2O[C@H](COP(=O)(O)OP(=O)(O)OC[C@H]3O[C@@H](n4cnc5c(N)ncnc54)[C@H](O)[C@@H]3O)[C@@H](O)[C@H]2O)C=CC1`, the pKi was 3.24 (ADH1 (Saccharomyces cerevisiae, UniProt P00330, W55R); enzyme activity, inhibitor).
`[N-]=[N+]=NCCCC(=O)Nc1ccc(S[C@@H]2O[C@H](CO)[C@H](O)[C@H](O)[C@H]2O)cc1` gave a pKi of 5.40 (lecA; ligand displacement, FP).
`CCCC[C@H](NC(=O)[C@H](CCCCN)NC(=O)[C@H](CO)NC(=O)[C@H](CO)NC(=O)OCc1ccccc1)C(=O)N[C@@H](CCCBr)B(O)O` has a pKi of 6.71 (Chymotrypsinogen A; enzyme activity, inhibitor, fluorescence).
With `NC(=O)C1=CN([C@@H]2O[C@H](COP(=O)(O)OP(=O)(O)OC[C@H]3O[C@@H](n4cnc5c(N)ncnc54)[C@H](O)[C@@H]3O)[C@@H](O)[C@H]2O)C=CC1` the pKi was 4.92 (ADH1 (Saccharomyces cerevisiae, UniProt P00330, H49E); enzyme activity, inhibitor).
For `CCCC[C@H](NC(=O)[C@H](CCC(N)=O)NC(=O)[C@H](CO)NC(=O)[C@H](C)NC(=O)CCCCCN)C(=O)N[C@@H](Cc1ccccc1)B(O)O`, the pKi was 7.44 (Chymotrypsinogen A; enzyme activity, inhibitor, fluorescence).
For `O=C(Cn1cc(CCN2CCN(c3cc4c(cc3F)c(=O)c(C(=O)O)cn4C3CC3)CC2)nn1)Nc1ccc(S[C@@H]2O[C@H](CO)[C@H](O)[C@H](O)[C@H]2O)cc1`, the pKi was 5.83 (lecA; ligand displacement, FP).
`Cc1ccc2c(c1)c1c3n2CCNC3CCC1` (stereo not drawn) gave a pKi of 6.11 (Amine oxidase [flavin-containing] A (Maoa, Rattus norvegicus, UniProt P21396); enzyme activity, inhibitor; pH 7.5).
`CCCC[C@H](NC(=O)[C@H](CCC(N)=O)NC(=O)[C@H](CO)NC(=O)[C@H](Cc1ccccc1)NC(=O)CCCCCN)C(=O)N[C@@H](Cc1ccccc1)B(O)O` gave a pKi of 9.87 (Chymotrypsinogen A; enzyme activity, inhibitor, fluorescence).
